Assay outcomes (PubChem)
Hits are enriched below; roughly 3.5% of the tested compounds scored in any of these assays.
MrgX1 antag – antagonists of human MrgX1 receptor, primary screen, HEK293 cells, Fluo-4 calcium flux | B-score at 10 µM | AID 588676, 2011 | 310,000 tested, 1.3% active | BAM8-22 antagonism; active compounds read low;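 active means calcium-response B-score plate-corrected more than 3 library SD below zero, starting fluorescence within 5 deviations, no agonist response on first addition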;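 further: peak minus trough fluorescence over baseline after final BAM8-22 challenge near maximal dose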
Target sequence (Q96LB2 whole entry, looked up): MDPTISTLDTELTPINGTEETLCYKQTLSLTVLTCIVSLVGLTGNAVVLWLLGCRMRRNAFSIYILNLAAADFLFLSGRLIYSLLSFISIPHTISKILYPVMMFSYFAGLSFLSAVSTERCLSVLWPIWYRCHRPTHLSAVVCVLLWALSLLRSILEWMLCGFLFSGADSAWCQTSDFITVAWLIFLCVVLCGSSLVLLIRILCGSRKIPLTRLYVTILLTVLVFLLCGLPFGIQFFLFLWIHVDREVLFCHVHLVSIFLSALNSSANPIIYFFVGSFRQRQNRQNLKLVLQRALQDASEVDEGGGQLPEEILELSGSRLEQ
MrgX1 PAM – positive allosteric modulators of MrgX1, primary screen, HEK293 cells, Fluo-4 calcium flux; Mas-related G-protein coupled receptor member X1 (Homo sapiens), Q96LB2; FDSS; active compounds read high; B-score at 10 µM; 310,000 tested, 0.63% active;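 active means plate-corrected calcium response at least 3 library SD above typical, normal starting fluorescence, not activating the receptor alone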;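 further: compound read alongside a low EC10 to EC30 dose of BAM8-22 agonist; peak minus trough fluorescence over baseline measured at the second addition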
RGS4 pot – RGS4 potentiators or activators, primary screen, cell-based, HEK293 M3R inducible RGS4, calcium flux; B-score at 10 µM; carbachol calcium flux Fluo4; active compounds read low; 310,000 tested, 0.92% active;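 active means B-score of the integrated calcium signal more than 4 SD below the library mean, with starting fluorescence not abnormally high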;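 further: negative B-score means reduced calcium response which marks RGS4 activation or potentiation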
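System – HEK293 FlpIn-TREx cells, stable M3R, doxycycline-inducible RGS4 · Reagent – ECmax carbachol challenge · Times – compound preincubation 20 min at room temperature before agonist · Technique – Fluo4 fluorescence kinetic imaging of calcium · Measure – B score of integrated Fluo4 ratio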
RGS4 block – RGS4 inhibitors, primary screen, cell-based, HEK293 M3R inducible RGS4, calcium flux. Fluo-4 calcium flux; active compounds read high; triggered by carbachol at its EC20. Regulator of G-protein signaling 4 (Homo sapiens), P49798. 310,000 tested, 0.45% active. B-score at 10 µM. AID 463165, 2010;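 active means B-score, a plate-corrected calcium signal, over three deviations above library mean, with baseline fluorescence within five deviations of library mean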;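 further: RGS4 expression induced by doxycycline in cells with stable M3 receptor; B-score is computed from the integrated fluorescence ratio over baseline after carbachol; higher B-score means a larger calcium signal and so more RGS4 inhibition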
Target sequence (P49798 whole entry, looked up): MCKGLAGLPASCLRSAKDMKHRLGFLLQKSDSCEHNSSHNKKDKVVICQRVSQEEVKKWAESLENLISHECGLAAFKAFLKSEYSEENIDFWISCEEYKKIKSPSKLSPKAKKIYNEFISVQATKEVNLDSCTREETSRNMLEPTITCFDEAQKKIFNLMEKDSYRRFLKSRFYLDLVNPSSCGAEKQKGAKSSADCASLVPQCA
MrgX1 ag – agonists of human MrgX1 receptor, primary screen, HEK293 cells, Fluo-4 calcium flux. Mas-related G-protein coupled receptor member X1 (Homo sapiens), Q96LB2. Fluo-4 calcium fluorescence, agonist mode; active compounds read high. B-score at 10 µM. 310,000 tested, 0.44% active;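 active means calcium response B-score plate-corrected fluorescence ratio at least 3 library SD, with starting fluorescence B-score inside 5 SD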
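Material: MrgX1-expressing HEK293 cells; input: 15,000 cells per well; doses: test compound given as first of three sequential additions; schedule: overnight plating before 1 h dye loading; technique: Fluo-4 NW calcium-flux fluorescence, kinetic read; evaluation: baseline-normalised fluorescence change ratio, B-scored; control set: plate-wise positive and negative controls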
RGS4 act valid – reduced carbachol calcium response, RGS4-induced M3R cells, confirmation, RGS4 activator project, cell-based, HEK293 M3R/RGS4 inducible, calcium flux, duplicate; 1,100 tested, 89% active; carbachol calcium flux Fluo4; inhibition, % at 10 µM; shares compounds with RGS4 pot; AID 602282, 2012;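 active means inhibition above 3 SD of the buffer control wells, cut at about 41% in these data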;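 further: signal is the integrated peak-minus-minimum Fluo4 fluorescence over baseline ratio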
RGS4 act ctr – RGS4 activator counter-screen hit in non-induced cells; 1,100 tested, 82% active; AID 602283; shares compounds with RGS4 pot; inhibition, % at 10 µM; HEK293 M3R non-induced RGS4, Fluo4 calcium flux; after carbachol challenge at its EC90;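 active means inhibition exceeding 3 SD of buffer-only control wells, cut at about 26% in these data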;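 further: percent drop in integrated peak-minus-baseline over baseline Fluo4 ratio after carbachol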
RGS4 inh valid – enhanced carbachol calcium response, M3R/RGS4 cells, RGS4 inhibitor project, cell-based, validation screen, HEK293 M3R/RGS4, calcium flux | calcium response, % at 10 µM | carbachol calcium Fluo-4 fluorescence; carbachol added at its EC20; 0 = buffer wells, 100 = carbachol control | 1,700 tested, 65% active | shares compounds with RGS4 block;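 active means duplicate-averaged calcium response above the buffer-only control mean plus 5 SD of those controls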;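 further: integrated fluorescence ratio F max minus min over baseline F0; higher response in RGS4-induced cells means RGS4 inhibition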
RGS4 uninduced – carbachol calcium response in non-induced M3R cells, confirmation, counter-screen for RGS4 inhibitor project, cell-based, HEK293 M3R; carbachol calcium Fluo-4; submaximal (EC20) carbachol stimulus; buffer wells 0%, carbachol control wells 100%; activity (percent), % at 10 µM; shares compounds with RGS4 block; AID 493000, 2010; 1,900 tested, 20% active; call rule not given here;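 further: RGS4 induction absent so cells express M3R without RGS4; higher means more calcium signal and flags a non-specific hit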
RGS4 inh ctr2 – second counter-screen for RGS4 inhibitors: non-induced cells without carbachol; shares compounds with RGS4 block; HEK293 M3R/RGS4 non-induced, Fluo-4 calcium, no carbachol; normalised: buffer wells 0%, carbachol wells 100%; calcium response (agonist-mode artifact), % at 10 µM; 1,900 tested, 22% active;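 active means duplicate-averaged calcium rise in uninduced cells above buffer wells' mean plus 5 SD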
Of the large screens only hits and unclear results are named; the others gave an inactive call (follow-up assays come after a bar, where shown).

CN(C)P1(N(C)C)=Nc2c(c(N)nn2C)C(c2ccccc2)=N1	none
Cc1ccc(N(C)C(=O)Oc2ccc(C(=O)c3ccc(Cl)cc3)cc2)cc1	none
CC(Cc1ccc(O)cc1)NCC(O)c1cc(O)cc(O)c1 (stereo not drawn)	RGS4 block 5.72 | RGS4 inh valid 30.0% | RGS4 uninduced inactive | RGS4 inh ctr2 73.0%
CCCCCSc1cc(O)c(C(CNC)C(C)C)cc1OC (stereo not drawn)	none
COc1cccc(N2C(=O)/C(=C/c3ccc(C)o3)C(=O)NC2=S)c1	RGS4 block 10.3 | RGS4 inh valid 93.0% | RGS4 uninduced 33.0% | RGS4 inh ctr2 19.5%
CC(C)(C)C(=O)OCC12CCC(O1)C1(C)C(=O)OCC21 (stereo not drawn)	none
C[C@H]1CCCC(=O)CCC/C=C/c2cc(O)cc(O)c2C(=O)O1	RGS4 block 8.18 | RGS4 inh valid 35.0% | RGS4 uninduced inactive | RGS4 inh ctr2 inactive
O=C1NC(=O)N(Cc2ccc(F)cc2)C(=O)/C1=C\c1ccc([N+](=O)[O-])s1	RGS4 block 6.28 | RGS4 inh valid 20.5% | RGS4 uninduced inactive | RGS4 inh ctr2 inactive
CC(C)CNP(=S)(c1ccccc1)C(C)(C)C (stereo not drawn)	none
Cc1cccc(CN2CCCC(C(=O)c3ccc4c(c3)OCO4)C2)n1 (stereo not drawn)	none
CCOc1cccc(N2C(=O)/C(=C/c3ccco3)C(=O)NC2=S)c1	none
CN1CCN(c2ccc([N+](=O)[O-])c(N3CCCCC3)c2)CC1	none
CC1CCC(N2CCN(C(=O)COc3ccccc3)CC2)CC1 (stereo not drawn)	none
COc1cc2c(c(OC)c1OC)-c1ccc(O)cc1[C@@H](NC(C)=O)CC2	none
COc1cc(/C=C(/C)[N+](=O)[O-])ccc1OCc1ccccc1Cl	RGS4 block 31.3 | RGS4 inh valid 10.5% | RGS4 uninduced inactive | RGS4 inh ctr2 38.5%
COc1cc(O)cc2c1C(=O)OC(C)CCCC(=O)CCC/C=C\2 (stereo not drawn)	none | RGS4 uninduced inactive | RGS4 inh ctr2 inactive
O=C1NC(=O)N(CCc2ccc(F)cc2)C(=O)/C1=C/c1cccs1	none | RGS4 uninduced inactive | RGS4 inh ctr2 inactive
O=C(NCCCN1CCOCC1)C(Cl)(Cl)Cl	none
O=C1NC(=S)NC(=O)C1=Cc1ccc2c(c1)CCN2CCCCl	RGS4 block 10.4 | RGS4 inh valid 42.5% | RGS4 uninduced inactive | RGS4 inh ctr2 inactive
CC(=O)c1cccc(NC2=NCC(C)S2)c1 (stereo not drawn)	none
COc1ccc(N2C(=O)/C(=C/c3cccs3)C(=O)NC2=S)cc1	RGS4 block 8.3 | RGS4 inh valid inactive | RGS4 uninduced inactive | RGS4 inh ctr2 inactive
Cc1ccc(/C=C2\C(=O)NC(=S)N(c3ccc(F)cc3)C2=O)o1	none | RGS4 uninduced inactive | RGS4 inh ctr2 11.5%
Cc1ccc(C(C)C)c(OCC#CCN2CCCC2)c1	RGS4 pot -9.1 | RGS4 act valid 91.0 | RGS4 act ctr 40.8
CN(C)CC#CCC(O)(c1ccccc1)C1CCCC1 (stereo not drawn)	none
Cc1ccc(/C=C2/C(=O)NC(=O)N(CCc3ccc(F)cc3)C2=O)o1	none | RGS4 inh valid inactive | RGS4 uninduced inactive | RGS4 inh ctr2 inactive
Cc1ccc(/C=C2\C(=O)NC(=S)N(c3ccc(F)cc3)C2=O)s1	RGS4 block 14.7 | RGS4 inh valid 29.0% | RGS4 uninduced inactive | RGS4 inh ctr2 inactive
CCN1CCN(Cc2cc3c(cc2[N+](=O)[O-])OCO3)CC1	none
COc1ccc(CN2C(=O)NC(=O)/C(=C/c3ccc([N+](=O)[O-])s3)C2=O)cc1	RGS4 block 8.89 | RGS4 inh valid 29.0% | RGS4 uninduced inactive | RGS4 inh ctr2 inactive
COc1ccc(N2C(=O)NC(=O)/C(=C\c3cn(CC(=O)N4CCOCC4)c4ccccc34)C2=O)c(OC)c1	RGS4 block 8.66 | RGS4 inh valid 16.0% | RGS4 uninduced inactive | RGS4 inh ctr2 8.5%
COc1cc(C(c2c(C)[nH]n(-c3ccccc3)c2=O)c2c(C)[nH]n(-c3ccccc3)c2=O)cc(OC)c1OC	RGS4 block 6.03 | RGS4 inh valid 14.5% | RGS4 uninduced inactive | RGS4 inh ctr2 inactive
COc1ccc(CN2C(=O)NC(=O)/C(=C\c3cc(OC)c(OC)c(OC)c3)C2=O)cc1	none
CC(Cc1ccccc1)[n+]1cc(/N=C(\[O-])Nc2ccccc2)on1 (stereo not drawn)	none
C/C1=C\[C@@H](C)C/C=C/[C@H]2[C@@H]3O[C@]3(C)[C@@H](C)[C@H]3[C@H](Cc4c[nH]c5ccccc45)NC(=O)[C@]32C(=O)/C=C/C(=O)[C@@H]1O	MrgX1 PAM 10.7, RGS4 block 11.4 | RGS4 inh valid 46.5% | RGS4 uninduced inactive | RGS4 inh ctr2 17.5%
O=C(c1ccc2c(c1)OCO2)C1CCCN(Cc2c(F)cccc2Cl)C1 (stereo not drawn)	RGS4 pot -8.59 | RGS4 act valid 92.5 | RGS4 act ctr 80.8
C1CCCN(C2CCNCC2)CC1	none
CCCNC(=O)c1c(N)n(CC2CCCO2)c2nc3ccccc3nc12 (stereo not drawn)	none
O=C(c1ccccc1F)c1cn(CC(=O)N2CCCCC2)c2ccccc12	none
